Key:
[1] = molecular target: C-C chemokine receptor type 5 (Homo sapiens, UniProt P51681); assay: Inhibitory effect on Chemokine binding to C-C chemokine receptor type 5 using [125I]RANTES
Summary of the method: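 CHO/CCR5 cells (5 × 10⁴ cells/100 μL) cultured 24 h at 37 °C, then medium replaced with Ham's F-12 binding buffer containing 20 mM Hepes and 0.5% BSA, pH 7.2. Binding with [125I]RANTES (2000 Ci/mmol) plus graded compound concentrations, room temperature, 40 min. Free ligand removed by washing with cold PBS; cell-bound radioactivity counted. IC50 = 50% inhibition of binding; means of duplicate separate experiments (one compound triplicate).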

[2] = molecular target: T1, C-C chemokine receptor type 3 (Homo sapiens, UniProt P51677); assay: Inhibitory effect on the binding of [125I]- eotaxin to C-C chemokine receptor type 3- expressing CHO cells; assay type: cell-based
T1 sequence (P51677 whole entry): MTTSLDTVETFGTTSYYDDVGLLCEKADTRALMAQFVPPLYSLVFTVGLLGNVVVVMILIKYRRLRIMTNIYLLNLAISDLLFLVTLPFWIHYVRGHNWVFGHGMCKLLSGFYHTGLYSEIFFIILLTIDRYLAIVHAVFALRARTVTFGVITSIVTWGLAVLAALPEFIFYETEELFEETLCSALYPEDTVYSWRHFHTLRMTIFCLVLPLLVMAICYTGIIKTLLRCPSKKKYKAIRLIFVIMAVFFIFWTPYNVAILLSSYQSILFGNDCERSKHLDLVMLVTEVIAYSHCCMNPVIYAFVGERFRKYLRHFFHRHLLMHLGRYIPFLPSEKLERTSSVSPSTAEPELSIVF
Summary of the method: (§1)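 Whole-cell radioligand binding on CHO cells expressing CCR1 ([125I]RANTES), CCR3 ([125I]eotaxin) or CCR4 ([125I]TARC). Cells were seeded and cultured 24 h at 37 °C. Binding ran in Ham's F-12 with 20 mM Hepes and 0.5% BSA, pH 7.2, at room temperature for 40 min with graded compound. After a cold-PBS wash, cell-bound radioactivity was counted. Means ± SEM of ≥3 separate experiments.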

[3] = molecular target: T2, C-C chemokine receptor type 1 (Homo sapiens, UniProt P32246); assay: Inhibitory effect on the binding of [125I]RANTES to C-C chemokine receptor type 1-expressing CHO cells; assay type: cell-based; summary of the method: as §1
T2 sequence (P32246 whole entry): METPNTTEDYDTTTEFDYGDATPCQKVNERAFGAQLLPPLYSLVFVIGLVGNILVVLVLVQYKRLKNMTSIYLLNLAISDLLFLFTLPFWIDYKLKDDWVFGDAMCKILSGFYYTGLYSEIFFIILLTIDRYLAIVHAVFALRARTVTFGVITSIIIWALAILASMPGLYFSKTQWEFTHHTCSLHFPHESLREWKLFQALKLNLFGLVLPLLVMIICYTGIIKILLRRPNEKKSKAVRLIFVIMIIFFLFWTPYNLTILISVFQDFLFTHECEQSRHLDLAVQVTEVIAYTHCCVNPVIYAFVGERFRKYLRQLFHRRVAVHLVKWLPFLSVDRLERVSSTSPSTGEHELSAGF

[4] = molecular target: C-C chemokine receptor type 2 (Homo sapiens, UniProt P41597); assay: Inhibitory effect on the binding of [125I]- MCP-1 to C-C chemokine receptor type 2-expressing CHO cells; assay type: cell-based
Summary of the method: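 CCR2b-expressing CHO cells (5 × 10⁴ cells/100 μL) cultured 24 h at 37 °C. Medium replaced with binding buffer: Ham's F-12, 20 mM Hepes, 0.5% BSA, pH 7.2. [125I]MCP-1 binding run at room temperature for 40 min with graded test-compound concentrations. Free ligand washed off with cold PBS; cell-associated radioactivity counted by scintillation.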

[5] = molecular target: T3, C-C chemokine receptor type 4 (Homo sapiens, UniProt P51679); assay: Inhibitory effect on the binding of [125I]TARC to C-C chemokine receptor type 4-expressing CHO cells; assay type: cell-based; summary of the method: as §1
T3 sequence (P51679 whole entry): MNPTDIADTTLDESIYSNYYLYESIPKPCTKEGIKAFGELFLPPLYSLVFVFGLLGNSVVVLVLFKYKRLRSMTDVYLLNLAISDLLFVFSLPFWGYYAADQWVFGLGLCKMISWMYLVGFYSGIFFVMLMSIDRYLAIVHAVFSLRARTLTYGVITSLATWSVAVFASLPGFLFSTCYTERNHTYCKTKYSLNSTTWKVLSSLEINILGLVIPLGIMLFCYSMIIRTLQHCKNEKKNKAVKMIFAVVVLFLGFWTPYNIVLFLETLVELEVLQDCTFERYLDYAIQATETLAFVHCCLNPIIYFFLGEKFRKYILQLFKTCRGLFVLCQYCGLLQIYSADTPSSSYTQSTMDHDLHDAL

[6] = Inhibitory effects on HIV-1 (Ba-L) replication was evaluated in MAGI-CCR5 cells; assay type: functional, cell-based; details: Homo sapiens
[7] = system: Human immunodeficiency virus 1; assay: Inhibitory effects on HIV-1 (Ba-L) replication was evaluated in PBMCs; assay type: functional, organism-based

Sequence of C-C chemokine receptor type 5 (P51681 whole entry): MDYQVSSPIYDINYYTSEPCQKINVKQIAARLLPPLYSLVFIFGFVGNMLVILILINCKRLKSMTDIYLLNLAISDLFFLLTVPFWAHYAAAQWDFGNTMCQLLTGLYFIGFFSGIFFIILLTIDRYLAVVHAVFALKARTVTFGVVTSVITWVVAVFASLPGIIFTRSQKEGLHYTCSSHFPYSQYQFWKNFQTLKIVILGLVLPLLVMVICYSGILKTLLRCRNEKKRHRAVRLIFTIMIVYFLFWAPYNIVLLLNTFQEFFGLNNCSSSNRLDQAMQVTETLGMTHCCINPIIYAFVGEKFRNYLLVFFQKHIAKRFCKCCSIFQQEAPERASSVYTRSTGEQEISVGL
Sequence of C-C chemokine receptor type 2 (P41597 whole entry): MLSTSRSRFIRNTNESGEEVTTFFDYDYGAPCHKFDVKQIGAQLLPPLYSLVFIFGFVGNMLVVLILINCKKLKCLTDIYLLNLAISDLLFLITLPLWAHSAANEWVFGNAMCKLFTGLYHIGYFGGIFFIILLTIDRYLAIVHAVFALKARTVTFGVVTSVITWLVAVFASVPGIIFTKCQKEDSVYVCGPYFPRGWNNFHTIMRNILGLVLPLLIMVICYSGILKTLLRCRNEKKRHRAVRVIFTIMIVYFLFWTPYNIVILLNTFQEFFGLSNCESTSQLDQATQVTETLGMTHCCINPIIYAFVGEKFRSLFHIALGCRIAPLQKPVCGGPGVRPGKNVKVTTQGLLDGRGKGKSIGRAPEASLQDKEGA

| IC50 [1] [nM] | Structure (SMILES) | further results |
| --- | --- | --- |
| 840 | CC[N+](CC)(CC)Cc1ccc(NC(=O)C2=Cc3cc(-c4ccccc4)ccc3CC2)cc1 | – |
| 1.4 | Cc1ccc(-c2ccc3c(c2)C=C(C(=O)Nc2ccc(C[N+](C)(C)C4CCOCC4)cc2)CCO3)cc1 | – |
| 1.8 | CCOc1ccc(-c2ccc3c(c2)C=C(C(=O)Nc2ccc(C[N+](C)(C)C4CCOCC4)cc2)CCO3)cc1 | – |
| 380 | C[N+]1(Cc2ccc(NC(=O)C3=Cc4cc(-c5ccccc5)ccc4CC3)cc2)CCCCCC1 | – |
| 6.8 | Cc1ccc(-c2ccc3c(c2)C=C(C(=O)Nc2ccc(C[N+](C)(C)CCCO)cc2)CCO3)cc1 | – |
| 3.3 | CCC(CC)[N+](C)(C)Cc1ccc(NC(=O)C2=Cc3cc(-c4ccc(C)cc4)ccc3OCC2)cc1 | – |
| 240 | Cc1ccc(-c2ccc3c(c2)C=C(C(=O)Nc2ccc(C[N+]4(C)CCCCC4)cc2)CC3)cc1 | – |
| 1.4 | Cc1ccc(-c2ccc3c(c2)C=C(C(=O)Nc2ccc(C[N+](C)(C)C4CCOCC4)cc2)CCC3)cc1 [listing 1 of 2 here] | IC50 [2]: > 10000 nM; IC50 [3]: > 10000 nM; IC50 [4]: 27 nM; IC50 [5]: > 10000 nM; EC50 [6]: 1.2 nM; EC50 [7]: 3.7 nM |
| 1.5 | C[N+](C)(Cc1ccc(NC(=O)C2=Cc3cc(-c4ccc(C(F)(F)F)cc4)ccc3OCC2)cc1)C1CCOCC1 | – |
| 3.1 | Cc1ccc(-c2ccc3c(c2)C=C(C(=O)Nc2ccc(C[N+](C)(C)C4CCSCC4)cc2)CCO3)cc1 | – |
| 43 | Cc1ccc(-c2ccc3c(c2)C=C(C(=O)Nc2ccc(C[N+]4(C)CCCCC4)cc2)CCO3)cc1 | – |
| 3.8 | C[N+](C)(Cc1ccc(NC(=O)C2=Cc3cc(-c4ccc(N5CCCC5)cc4)ccc3CCC2)cc1)C1CCOCC1 | – |
| 2.2 | C[N+](C)(Cc1ccc(NC(=O)C2=Cc3cc(-c4ccc(N5CCCCC5)cc4)ccc3CCC2)cc1)C1CCOCC1 | – |
| 620 | CCCC[P+](CCCC)(CCCC)Cc1ccc(NC(=O)/C=C/c2cccc(-c3ccc(C)cc3)c2)cc1 | – |
| 25 | Cc1ccc(-c2ccc3c(c2)C=C(C(=O)Nc2ccc(C[N+]4(C)CCCCC4)cc2)CCC3)cc1 | – |
| 4.5 | Cc1ccc(-c2ccc3c(c2)C=C(C(=O)Nc2ccc(C[N+](C)(C)C4CCC(=O)CC4)cc2)CCO3)cc1 | – |
| 1100 | C[N+]1(CCc2ccc(NC(=O)C3=Cc4cc(-c5ccccc5)ccc4CC3)cc2)CCCCC1 | – |
| 110 | Cc1ccc(-c2ccc3c(c2)C=C(C(=O)Nc2ccc(CC[N+]4(C)CCCCC4)cc2)CCO3)cc1 | – |
| 1.8 | Cc1ccc(-c2ccc3c(c2)C=C(C(=O)Nc2ccc(C[N+](C)(C)C4CCOCC4)cc2)CCC3)cc1 [listing 2 of 2 here] | – |
| 660 | Cc1ccc(-c2ccc3c(c2)C=C(C(=O)Nc2ccc(C[N+]4(C)CCCCC4)cc2)CO3)cc1 | – |
| 3200 | Cc1cccc[n+]1Cc1ccc(NC(=O)C2=Cc3cc(-c4ccccc4)ccc3CC2)cc1 | – |
| 1200 | C[N+]1(Cc2ccc(NC(=O)C3=Cc4cc(-c5ccccc5)ccc4CC3)cc2)CCOCC1 | – |
| 430 | C[N+]1(Cc2ccc(NC(=O)C3=Cc4cc(-c5ccccc5)ccc4CC3)cc2)CCCC1 | – |
| 570 | Cc1ccc(-c2cccc(/C=C/C(=O)Nc3ccc(C[N+]4(C)CCCCC4)cc3)c2)cc1 | – |
| 390 | C[N+]1(Cc2ccc(NC(=O)C3=Cc4cc(-c5ccccc5)ccc4CC3)cc2)CCCCC1 | – |
